Data from ChEMBL document CHEMBL1139999, “Discovery of pyrazine carboxamide CB1 antagonists: the introduction of a hydroxyl group improves the pharmaceutical properties and in vivo efficacy of the series” (Bioorg Med Chem Lett, 2007).
≈ marks a conversion by molar mass, not a printed value. Calls of active or inactive are those of the source. No cut-off for these calls is given here.

Legend:
Cannabinoid receptor 1 [1] = target: T1, Cannabinoid receptor 1 (Homo sapiens, UniProt P21554); assay: Binding affinity to human CB1 receptor
T1 sequence (P21554 whole entry): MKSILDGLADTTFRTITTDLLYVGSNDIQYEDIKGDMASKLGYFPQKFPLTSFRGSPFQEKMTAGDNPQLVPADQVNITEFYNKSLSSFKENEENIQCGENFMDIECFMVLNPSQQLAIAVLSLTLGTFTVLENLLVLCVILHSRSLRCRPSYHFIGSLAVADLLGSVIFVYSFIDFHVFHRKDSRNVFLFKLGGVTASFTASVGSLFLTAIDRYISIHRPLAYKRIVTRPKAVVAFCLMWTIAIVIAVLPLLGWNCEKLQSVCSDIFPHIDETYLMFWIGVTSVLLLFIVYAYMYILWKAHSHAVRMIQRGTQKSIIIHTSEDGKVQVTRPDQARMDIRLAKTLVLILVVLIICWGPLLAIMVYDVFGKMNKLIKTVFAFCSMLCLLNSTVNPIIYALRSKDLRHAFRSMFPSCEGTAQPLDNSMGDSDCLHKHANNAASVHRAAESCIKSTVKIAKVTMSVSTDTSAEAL

Rattus norvegicus [2] = assay: Reduction in feeding in food deprived Sprague-Dawley rat feeding model at 10 mg/kg, po after 2 hrs; assay type: functional; parameters: scale not given: the % may be the effect or the level left
Outline: (§1)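 Rats were fasted and then dosed orally at 10 mg/kg. Food was reintroduced 30 min after dosing, and refeeding was quantified versus vehicle-treated animals at 2, 4 and 24 h post-dose. Locomotor activity was also monitored.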

Rattus norvegicus [3] = assay: Reduction in feeding in food deprived Sprague-Dawley rat feeding model at 10 mg/kg, po after 4 hrs; assay type: functional; parameters: scale not given: the % may be the effect or the level left; outline: as §1
Rattus norvegicus [4] = assay: Reduction in feeding in food deprived Sprague-Dawley rat feeding model at 10 mg/kg, po after 24 hrs; assay type: functional; parameters: scale not given: the % may be the effect or the level left; outline: as §1
Rattus norvegicus [5] = assay: Change in food intake in Sprague-Dawley rat at 10 mg/kg, po; assay type: functional, organism-based; parameters: dose 10 mg/kg
Outline: (§2)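 Ad libitum-fed rats trained to operate a lever to obtain food were dosed orally at 10 or 30 mg/kg. Cumulative food intake was measured at 4 h versus vehicle-treated controls, with significance testing (p < 0.05).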

Rattus norvegicus [6] = assay: Change in food intake in Sprague-Dawley rat at 30 mg/kg, po after 4 hrs; assay type: functional; outline: as §2
[7] = Average Tmax in Sprague-Dawley rat at 10 mg/kg, po; assay type: ADME, organism-based; parameters: dose 10 mg/kg, route oral; details: in vivo
Outline: (§3)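 Oral PK in male Sprague-Dawley rats dosed at 10 mg/kg. Plasma sampled over 0–4 h for AUC(0–4h) and Tmax. Brain and plasma concentrations were taken at 4 h to give the brain/plasma ratio. Values are averages of n = 2 rats.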

[8] = AUC(0 to 4 hrs) in Sprague-Dawley rat at 10 mg/kg, po; assay type: ADME, organism-based; parameters: time < 4 hr, dose 10 mg/kg, route oral; details: plasma; outline: as §3
[9] = Drug level in Sprague-Dawley rat brain at 10 mg/kg, po after 4 hrs; assay type: ADME, organism-based; parameters: dose 10 mg/kg, route oral; details: read-out: Drug uptake; outline: as §3
[10] = Ratio of drug level in brain to plasma in Sprague-Dawley rat at 10 mg/kg, po after 4 hrs; assay type: ADME, organism-based; parameters: dose 10 mg/kg, route oral; details: read-out: BPR; outline: as §3
Cannabinoid receptor 1 [11] = target: Cannabinoid receptor 1 (Rattus norvegicus, UniProt P20272); assay: Binding affinity to rat CB1 receptor
Chain of Cannabinoid receptor 1 (Rattus norvegicus, UniProt P20272) (P20272 whole entry): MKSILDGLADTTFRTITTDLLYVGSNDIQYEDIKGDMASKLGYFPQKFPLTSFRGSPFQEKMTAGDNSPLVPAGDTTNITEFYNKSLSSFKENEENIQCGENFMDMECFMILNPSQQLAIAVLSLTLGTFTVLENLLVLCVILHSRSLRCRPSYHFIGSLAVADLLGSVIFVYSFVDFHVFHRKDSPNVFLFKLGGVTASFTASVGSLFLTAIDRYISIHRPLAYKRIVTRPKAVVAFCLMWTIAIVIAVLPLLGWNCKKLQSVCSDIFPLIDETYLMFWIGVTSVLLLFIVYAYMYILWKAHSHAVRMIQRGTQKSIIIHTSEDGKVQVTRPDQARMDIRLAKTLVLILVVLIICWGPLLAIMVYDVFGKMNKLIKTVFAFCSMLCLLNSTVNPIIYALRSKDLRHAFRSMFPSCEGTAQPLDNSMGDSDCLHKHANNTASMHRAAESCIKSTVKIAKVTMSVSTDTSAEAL

Cannabinoid receptor 1 [12] = target: T1, Cannabinoid receptor 1; assay: Binding affinity to human CB1 receptor at 13 uM
[13] = Average Tmax in Sprague-Dawley rat at 30 mg/kg, po; assay type: ADME, organism-based; parameters: dose 30 mg/kg, route oral; details: in vivo
Outline: (§4)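 Male Sprague–Dawley rats dosed orally at 30 mg/kg as a suspension in 0.5% Methocel/1% Tween 80/water. Plasma and brain levels measured, with brain concentration and brain/plasma ratio taken at 4 h. AUC covers 0–4 h. Values are averages of n = 2 rats.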

[14] = AUC(0 to 4 hrs) in Sprague-Dawley rat at 30 mg/kg, po; assay type: ADME, organism-based; parameters: time < 4 hr, dose 30 mg/kg, route oral; details: plasma; outline: as §4
[15] = Drug level in Sprague-Dawley rat brain at 30 mg/kg, po after 4 hrs; assay type: ADME, organism-based; parameters: dose 30 mg/kg, route oral; details: read-out: Drug uptake; outline: as §4
[16] = Ratio of drug level in brain to plasma in Sprague-Dawley rat at 30 mg/kg, po after 4 hrs; assay type: ADME, organism-based; parameters: dose 30 mg/kg, route oral; details: read-out: Drug uptake; outline: as §4
[17] = Aqueous solubility at pH 6.5; assay type: physicochemical

Compound | Ki (Cannabinoid receptor 1 [1]) | also measured
Cc1ccc(-c2ncc(C(=O)N[C@H](CO)CC(C)C)nc2-c2ccc(C)cc2)cc1 | 45 nM | Activity (Rattus norvegicus [2]): 37%; Activity (Rattus norvegicus [3]): 32%; Activity (Rattus norvegicus [4]): 16%; Activity (Rattus norvegicus [5]): inactive; Activity (Rattus norvegicus [6]): 34%; Tmax [7]: 1 h; AUC(0-t) at 4 h [8]: 0.541 µM·h; concentration at 4 h [9]: 306 nM; Kp at 4 h [10]: 3; Ki (Cannabinoid receptor 1 [11]): 35 nM
Cc1ccc(-c2ncc(C(=O)N[C@H]3CC[C@H](O)CC3)nc2-c2ccc(C)cc2)cc1 | – | inhibition (Cannabinoid receptor 1 [12]): 54%
Cc1ccc(-c2ncc(C(=O)N3CCNC(=O)C3)nc2-c2ccc(C)cc2)cc1 | – | inhibition (Cannabinoid receptor 1 [12]): 29%
CCC(COCc1ccccc1)NC(=O)c1cnc(-c2ccc(C)cc2)c(-c2ccc(C)cc2)n1 (configuration not stated) | 203 nM | –
Cc1ccc(-c2ncc(C(=O)NC(C)COc3c(C)cccc3C)nc2-c2ccc(C)cc2)cc1 (configuration not stated) | 39 nM | –
Cc1ccc(-c2ncc(C(=O)N[C@@H](CO)CC(C)C)nc2-c2ccc(C)cc2)cc1 | 460 nM | –
Cc1ccc(-c2ncc(C(=O)N[C@@H](CO)C(C)C)nc2-c2ccc(C)cc2)cc1 | 316 nM | –
Cc1ccc(-c2ncc(C(=O)N[C@@H]3CCCC[C@@H]3CO)nc2-c2ccc(C)cc2)cc1 | 167 nM | –
CCNC(=O)c1cnc(-c2ccc(C)cc2)c(-c2ccc(C)cc2)n1 | 2380 nM | –
Cc1ccc(-c2ncc(C(=O)N[C@@H]3CCCC[C@@H]3O)nc2-c2ccc(C)cc2)cc1 | 300 nM | –
Cc1ccc(-c2ncc(C(=O)NCC3CCCCC3)nc2-c2ccc(C)cc2)cc1 | 59 nM | –
CC(C)C[C@@H](COP(=O)(O)O)NC(=O)c1cnc(-c2ccc(Cl)cc2)c(-c2ccc(Cl)cc2)n1 | – | solubility [17]: 430 µg/mL (≈ 820 µM)
CC(C)C[C@@H](CO)NC(=O)c1cnc(-c2ccc(Cl)cc2)c(-c2ccc(Cl)cc2)n1 | 14 nM | Tmax [7]: 1 h; AUC(0-t) at 4 h [8]: 0.736 µM·h; concentration at 4 h [9]: 491 nM; Kp at 4 h [10]: 3.1; Ki (Cannabinoid receptor 1 [11]): 30 nM
Cc1ccc(-c2ncc(C(=O)NC3CCNC3=O)nc2-c2ccc(C)cc2)cc1 (configuration not stated) | – | inhibition (Cannabinoid receptor 1 [12]): 46%
CCCC(CO)NC(=O)c1cnc(-c2ccc(C)cc2)c(-c2ccc(C)cc2)n1 (configuration not stated) | 158 nM | –
Cc1ccc(-c2ncc(C(=O)N[C@@H]3CCCC[C@H]3CO)nc2-c2ccc(C)cc2)cc1 | 50 nM | –
Cc1ccc(-c2ncc(C(=O)N3CCC(O)CC3)nc2-c2ccc(C)cc2)cc1 | – | inhibition (Cannabinoid receptor 1 [12]): 38%
Cc1ccc(-c2ncc(C(=O)N[C@H](CO)C(C)C)nc2-c2ccc(C)cc2)cc1 | 237 nM | –

Second part, led by results:

Ki (Cannabinoid receptor 1 [1]) | Compound | also measured
3850 nM | CNC(=O)c1cnc(-c2ccc(C)cc2)c(-c2ccc(C)cc2)n1 | –
178 nM | Cc1ccc(-c2ncc(C(=O)NCC3CC3)nc2-c2ccc(C)cc2)cc1 | –
105 nM | Cc1ccc(-c2ncc(C(=O)N[C@@H](CC(C)C)C(N)=O)nc2-c2ccc(C)cc2)cc1 | –
238 nM | Cc1ccc(-c2ncc(C(=O)N[C@@H](C(N)=O)c3ccccc3)nc2-c2ccc(C)cc2)cc1 | –
656 nM | Cc1ccc(-c2ncc(C(=O)NC(C)C)nc2-c2ccc(C)cc2)cc1 | –
18 nM | Cc1ccc(-c2ncc(C(=O)NCCCc3ccccc3)nc2-c2ccc(C)cc2)cc1 | Tmax [13]: 2 h; AUC(0-t) at 4 h [14]: 0.256 µM·h; concentration at 4 h [15]: 34 nM; Kp at 4 h [16]: 0.4; Ki (Cannabinoid receptor 1 [11]): 80 nM
33 nM | Cc1ccc(-c2ncc(C(=O)NC3Cc4ccccc4C3O)nc2-c2ccc(C)cc2)cc1 (configuration not stated) | –
53 nM | Cc1ccc(-c2ncc(C(=O)NN3CCCCC3)nc2-c2ccc(C)cc2)cc1 | –
8430 nM | Cc1ccc(-c2ncc(C(=O)NCCO)nc2-c2ccc(C)cc2)cc1 | –
5 nM | Cc1ccc(-c2ncc(C(=O)NC(C)CCc3ccccc3)nc2-c2ccc(C)cc2)cc1 (configuration not stated) | –
25 nM | Cc1ccc(-c2ncc(C(=O)NCCCN(C)c3ccccc3)nc2-c2ccc(C)cc2)cc1 | –
509 nM | Cc1ccc(-c2ncc(C(=O)Nc3ccccc3)nc2-c2ccc(C)cc2)cc1 | –
110 nM | Cc1ccc(-c2ncc(C(=O)N(C)Cc3ccccc3)nc2-c2ccc(C)cc2)cc1 | –
631 nM | Cc1ccc(-c2ncc(C(=O)NCCOc3ccccc3)nc2-c2ccc(C)cc2)cc1 | –
